“Also recorded” adds a separate entry of the source. Blank lines part the entries; values can stand above or below the compound they belong to.
Experiments:
SmTGR [1] = target: T1, SmTGR (Schistosoma mansoni, UniProt Q962Y6); assay: SmTGR enzymatic assay; type: biochemical
T1 sequence (Q962Y6 1-598): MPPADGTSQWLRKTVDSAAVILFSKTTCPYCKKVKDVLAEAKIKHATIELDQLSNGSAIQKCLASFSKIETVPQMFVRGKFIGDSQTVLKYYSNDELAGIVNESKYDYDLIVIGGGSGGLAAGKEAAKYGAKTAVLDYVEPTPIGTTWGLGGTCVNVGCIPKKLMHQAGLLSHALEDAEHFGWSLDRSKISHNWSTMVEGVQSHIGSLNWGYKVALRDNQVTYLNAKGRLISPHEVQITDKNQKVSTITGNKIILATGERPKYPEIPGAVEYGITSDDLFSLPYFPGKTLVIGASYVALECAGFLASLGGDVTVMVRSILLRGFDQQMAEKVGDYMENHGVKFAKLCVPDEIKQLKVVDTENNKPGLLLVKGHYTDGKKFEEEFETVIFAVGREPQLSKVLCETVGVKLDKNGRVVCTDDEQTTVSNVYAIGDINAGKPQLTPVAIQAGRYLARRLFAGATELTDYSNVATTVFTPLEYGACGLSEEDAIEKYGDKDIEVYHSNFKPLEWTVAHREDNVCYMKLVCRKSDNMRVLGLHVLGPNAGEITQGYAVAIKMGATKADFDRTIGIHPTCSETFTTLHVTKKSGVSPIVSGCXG

Mammalian TrxR [2] = settings: ref Bioassays AID 588453 and AID 588456, cited from earlier work
schistosomula = assay: Schistosomicidal activity against ex vivo schistosomula; design: species or system Schistosoma mansoni
Outline: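 Schistosomula were made by mechanical transformation of cercariae from infected Biomphalaria glabrata, then isolated on a Percoll gradient. They were cultured for 24 hr in M-199 with 10% fetal calf serum before test compound was added. Untreated larvae served as controls. Survival was followed by daily observation, and larvae without movement were scored dead.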

SmTGR [3] = target: T1, SmTGR; assay: Steady state experiments varying NADPH at saturating DTNB; type: biochemical
adult worms = assay: Schistosomicidal activity against ex vivo adult worms; design: species or system Schistosoma mansoni
Outline: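 Adult Schistosoma mansoni were perfused from mice seven weeks after infection. They were cultured for 24 hr in RPMI with 10% fetal calf serum, 10 mM glutamine and 1X penicillin/streptomycin before test compound was added. Untreated worms served as controls. Worms were checked daily and scored dead when no movement was seen.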

hGR = target: T2, hGR (Homo sapiens, UniProt P00390); assay: Activity against human glutathione reductase; type: biochemical; settings: results not shown
T2 sequence (P00390 44-522): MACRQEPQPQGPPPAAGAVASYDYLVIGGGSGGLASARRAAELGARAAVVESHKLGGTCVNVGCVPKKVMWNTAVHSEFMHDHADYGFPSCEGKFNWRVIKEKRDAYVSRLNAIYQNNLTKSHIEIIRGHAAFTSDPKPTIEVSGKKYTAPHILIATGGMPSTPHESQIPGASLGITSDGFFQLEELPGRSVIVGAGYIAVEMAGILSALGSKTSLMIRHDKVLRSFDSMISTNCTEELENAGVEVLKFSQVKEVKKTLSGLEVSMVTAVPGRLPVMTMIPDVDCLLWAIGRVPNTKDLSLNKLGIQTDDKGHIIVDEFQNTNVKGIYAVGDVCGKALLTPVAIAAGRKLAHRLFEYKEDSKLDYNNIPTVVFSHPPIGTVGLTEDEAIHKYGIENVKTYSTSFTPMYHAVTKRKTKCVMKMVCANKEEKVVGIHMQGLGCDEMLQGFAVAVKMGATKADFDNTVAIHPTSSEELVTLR

Mammalian TrxR [4] = assay: Mammalian TrxR inhibition; type: biochemical; settings: in words
[5] = test system: TGR activity in treated worms; assay: Inhibition of TGR in treated ex vivo worms; design: species or system Schistosoma mansoni; settings: adult worms cultured with 50 μM compound, versus DMSO-treated worms
[6] = Behaviour of compound in worm culture medium; type: physicochemical

Compound: O=C(O)c1ccc2ccccc2c1 [CID: 7123, 2-Naphthoic acid]
IC50 (SmTGR [1]): 1100 µM

Compound: O=C(O)c1ccc2ncccc2n1 [CID: 12426408, 1,5-Naphthyridine-2-carboxylic acid]
IC50 (SmTGR [1]): 2600 µM

Compound: O=C(O)c1ccc2cccnc2n1 [Compound 1, 1,8-naphthyridine-2-carboxylate]
Inhibition of mammalian hTrxR (in words) (Mammalian TrxR [2]): does not inhibit; also recorded: undetectable inhibition
Mammalian TrxR IC50 (Mammalian TrxR [2]): Inactive
Schistosomula killed (schistosomula; 10 μM, in five days): 0%
Schistosomula killed (schistosomula; 50 μM, in five days): 11%
Inhibition mechanism versus NADPH (SmTGR [3]; NADPH 0.01 to 1 mM, DTNB 3 mM): mixed competitive inhibition mechanism
KIS, binding of inhibitor to NADPH-bound enzyme (estimated) (SmTGR [3]; at 3 mM DTNB): 4.8 mM
Adult worms killed (adult worms; 10 μM, in five days): 0%
Adult worms killed (adult worms; 50 μM, in five days): 13%
Activity against hGR (hGR): no detectable activity
Selectivity for SmTGR over hTrxR (Mammalian TrxR [4]): high selectivity

Compound: OCCN1CCN(CCO)CC1 [Compound 2, 1,4-bis(2-hydroxyethyl)piperazine]
SmTGR IC50 (SmTGR [1]; 6-His-tagged SmTGRwt 20 nM, 10 min preincubation with NADPH 100 μM, DTNB 3 mM): inactive

Compound: O=S(=O)(O)CCN1CCN(CCO)CC1 [Compound 4, 4-(2-Hydroxyethyl)-1-piperazineethanesulfonic acid]
IC50 (SmTGR [1]): 3300 µM

Compound: CCOC(=O)c1c(C)oc2c1c(CN1CCN(CCO)CC1)c(O)c1ccccc12 [Compound 6, ethyl 5-hydroxy-4-{[4-(2-hydroxyethyl)piperazin-1-yl]methyl}−2-methylnaphtho[1,2-b]furan-3-carboxylate]
Solubility behaviour in culture medium [6]: initially precipitated in the culture medium then slowly dissolved over the following hours
IC50 (Mammalian TrxR [2]; read-out: Mammalian TrxR IC50): 1.12 µM
Schistosomula killed (schistosomula; 10 μM, in five days): 100%
Schistosomula killed (schistosomula; 50 μM, in 24 hr): killed all schistosomula
Adult worms killed (adult worms; 10 μM, in five days): 9%
Adult worms killed (adult worms; 50 μM, in four days): 100%
GR (GSH disulfide reduction) activity in treated worms [5]: significant inhibition
TrxR (DTNB reduction) activity in treated worms [5]: significant inhibition
Selectivity for SmTGR over hTrxR (Mammalian TrxR [4]): high selectivity
IC50 (SmTGR [1]): 0.06 µM
Fold more potent than 5 (SmTGR IC50) (SmTGR [1]; IC50 of 6 compared with IC50 of 5): 2000 fold

The next lines start with results.

IC50 (SmTGR [1]): 4400 µM
Compound: O=C(O)c1ccc(CN2CCN(CCO)CC2)nc1 [CID: 80159879, 6-((4-(2-Hydroxyethyl)piperazin-1-yl)methyl)nicotinic acid]

IC50 (SmTGR [1]): > 10000 µM
Compound: NCCCCN1CCN(CCO)CC1 [Compound 3, 2-[4-(4-aminobutyl)piperazin-1-yl]ethanol]

IC50 (SmTGR [1]): 120 µM
Compound: OCCN1CCN(Cc2cc(Cl)c3cccnc3c2O)CC1 [Compound 5, 5-chloro-7-((4-(2-hydroxyethyl)piperazin-1-yl)methyl)quinolin-8-ol]
Inhibition of mammalian hTrxR (in words) (Mammalian TrxR [2]): undetectable inhibition
Mammalian TrxR IC50 (Mammalian TrxR [2]): Inactive
Schistosomula killed (schistosomula; 10 μM, in five days): 80%
Schistosomula killed (schistosomula; 50 μM, in 24 hr): killed all schistosomula
Adult worms killed (adult worms; 10 μM, in five days): 27%
Adult worms killed (adult worms; 50 μM, in five days): 88%
GR (GSH disulfide reduction) activity in treated worms [5]: significant inhibition
TrxR (DTNB reduction) activity in treated worms [5]: significant inhibition
Selectivity for SmTGR over hTrxR (Mammalian TrxR [4]): high selectivity

— paper PMC6905387 (ACS chemical biology, 2018)
